Test results from ChEMBL document CHEMBL4814057, “4-4-(Anilinomethyl)-3-[4-(trifluoromethyl)phenyl]-1H-pyrazol-1-ylbenzoic acid derivatives as potent anti-gram-positive bacterial agents” (Eur J Med Chem, 2021).
Converted amounts (≈) assume the structure as drawn. The source made the active and inactive calls. The rule behind the calls is not given here.

Legend:
Staphylococcus aureus [1] = assay: Antibiofilm activity against Staphylococcus aureus ATCC 25923 assessed as destruction of biofilm formation at 1 times MIC after 24 hrs by crystal violet staining based assay relative to control; type: functional
In short: (§1)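 Overnight culture brought to 0.5 McFarland in PBS, diluted 1:100 in CAMHB with 1% glucose. Inhibition: cells plus compound (in DMSO) at 2x, 1x, 0.5xMIC, 24 h at 35 °C, triplicate. Destruction: 24 h biofilm grown without drug, washed, fresh medium with compound, further 24 h. Then washed, dried, 0.1% crystal violet, solubilized in 33% acetic acid, OD 620 nm. Controls are DMSO-only and broth-only wells.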

Staphylococcus aureus [2] = assay: Antibacterial activity against methicillin resistant Staphylococcus aureus ATCC 700699 persisters assessed as reduction in viability at 8 times MIC measured within 4 hrs by colony counting method; type: functional; conditions: time hrs <=4
In short: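 Stationary-phase S. aureus from overnight CAMHB culture (35 °C, 200 rpm), washed thrice in PBS, diluted to ~5 × 10^8 CFU/ml. Incubated with antibiotic at 35 °C, 200 rpm. Aliquots taken at set times, washed, serially diluted in PBS, drop-plated (6 × 6) on TSA with 5% sheep blood. Colonies counted after 18–20 h at 35 °C. Triplicates.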

Staphylococcus aureus [3] = assay: Inhibition of lipid synthesis in Staphylococcus aureus ATCC 29213 at 4 times MIC measured by liquid scintillation counter; type: functional
In short: (§2)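 Early-exponential cells in CAMHBII with drug in triplicate. Lipids extracted with chloroform/water, centrifuged, organic phase dried, then scintillation counted.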

Staphylococcus aureus [4] = assay: Inhibition of lipid synthesis in Staphylococcus aureus ATCC 29213 at 0.25 times MIC measured by liquid scintillation counter; type: functional; in short: as §2
[5] = Toxicity in CD1 mouse assessed as effect on phosphorus level at 50 mg/kg, ip administered as single dose measured after 24 hrs; type: organism-based; conditions: in vivo
In short: (§3)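 Male CD-1 mice, 8 weeks, 32–37 g, n = 10 per dose. Single IP injection at 5, 20 or 50 mg/kg in 0.9% saline, filter-sterilized; saline vehicle group. Blood taken by cardiac puncture 24 h later. 14 plasma markers measured on a chemistry panel, reported as mean ± SE. Toxicity judged by significance versus controls, normal ranges, dose-dependence and consistency across organ markers.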

Enterococcus faecalis [6] = assay: Antibiofilm activity against Enterococcus faecalis ATCC 29212 assessed as destruction of biofilm formation at 2 times MIC after 24 hrs by crystal violet staining based assay relative to control; type: functional; in short: as §1
Enterococcus faecium = assay: Antimicrobial activity against vancomycin-resistant Enterococcus faecium ATCC 700221 assessed as bacterial growth inhibitions by CLSI protocol based microdilution method; type: functional
[7] = Toxicity in CD1 mouse assessed as effect on sodium level at 50 mg/kg, ip administered as single dose measured after 24 hrs; type: organism-based; conditions: in vivo; in short: as §3
[8] = Toxicity in CD1 mouse assessed as effect on calcium level at 50 mg/kg, ip administered as single dose measured after 24 hrs; type: organism-based; conditions: in vivo; in short: as §3
Staphylococcus aureus [9] = assay: Antibiofilm activity against Staphylococcus aureus ATCC 25923 assessed as destruction of biofilm formation at 2 times MIC after 24 hrs by crystal violet staining based assay relative to control; type: functional; in short: as §1
Staphylococcus aureus [10] = assay: Antimicrobial activity against methicillin-susceptible Staphylococcus aureus ATCC 25923 assessed as bacterial growth inhibitions by CLSI protocol based microdilution method; type: functional
[11] = Toxicity in CD1 mouse assessed as effect on glucose level at 50 mg/kg, ip administered as single dose measured after 24 hrs; type: organism-based; conditions: in vivo; in short: as §3
Staphylococcus aureus [12] = assay: Inhibition of RNA synthesis in Staphylococcus aureus ATCC 29213 at 4 times MIC measured by liquid scintillation counter; type: functional
In short: (§4)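 Early-exponential cells in CAMHB added to drug (40x stock) in triplicate, with a no-drug control. After 30 min pre-incubation at room temperature, [3H]thymidine 3.0 µCi/tube (DNA) or [3H]uridine 0.5 µCi/tube (RNA) added for 30 min at room temperature. Stopped with cold TCA, precipitate filtered and washed, then scintillation counted.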

[13] = Toxicity in CD1 mouse assessed as effect on potassium level at 50 mg/kg, ip administered as single dose measured after 24 hrs; type: organism-based; conditions: in vivo; in short: as §3
Enterococcus faecalis [14] = assay: Antibiofilm activity against Enterococcus faecalis ATCC 29212 assessed as inhibition of biofilm formation at 2 times MIC after 24 hrs by crystal violet staining based assay relative to control
Staphylococcus aureus [15] = assay: Bactericidal activity against Staphylococcus aureus ATCC 33591 assessed as reduction bacterial growth at 4X MIC measured after 4 hrs by time-kill kinetic assay; type: functional
In short: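 Log-phase culture diluted to ~5 × 10^6 CFU/ml in warm CAMHB, exposed at 4xMIC, 35 °C. 20 µl samples every 2 h, 10-fold dilutions to 10^-5, 6 × 6 drop plating. CFU/ml counted after 18–24 h at 35 °C; triplicate.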

[16] = Toxicity in CD1 mouse assessed as effect on creatine level at 50 mg/kg, ip administered as single dose measured after 24 hrs; type: organism-based; conditions: in vivo; in short: as §3
Staphylococcus aureus [17] = assay: Inhibition of RNA synthesis in Staphylococcus aureus ATCC 29213 at 0.25 times MIC measured by liquid scintillation counter; type: functional; in short: as §4
[18] = tested on: Staphylococcus epidermidis; assay: Antimicrobial activity against methicillin-resistant Staphylococcus epidermidis ATCC 700296 assessed as bacterial growth inhibitions by CLSI protocol based microdilution method; type: functional
Staphylococcus aureus [19] = assay: Antimicrobial activity against antibiotic-resistant Staphylococcus aureus BM-2312 assessed as bacterial growth inhibitions by CLSI protocol based microdilution method; type: functional
Staphylococcus aureus [20] = assay: Antibacterial activity against vancomycin-intermediate susceptible Staphylococcus aureus ATCC 25923 assessed as bacterial growth inhibition by measuring fold increase in MIC between 14 passages by broth dilution method; type: functional
[21] = Toxicity in CD1 mouse assessed as blood plasma albumin level at 50 mg/kg, ip administered as single dose measured after 24 hrs; type: organism-based; conditions: in vivo; in short: as §3
Enterococcus faecalis [22] = assay: Antibacterial activity against vancomycin-intermediate Enterococcus faecalis ATCC 29212 assessed as bacterial growth inhibition by measuring fold increase in MIC after14 passages by broth dilution method; type: functional, organism-based
[23] = Toxicity in CD1 mouse assessed as effect on liver 50 mg/kg, ip administered as single dose measured after 24 hrs by TUNEL assay; type: organism-based; conditions: in vivo
In short: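 Male CD-1 mice, single IP 50 mg/kg in saline; saline control. Acetaminophen 300 mg/kg and cisplatin 20 mg/kg IP as positive controls. At 24 h, liver and kidney paraffin-embedded, 5-µm sections, TUNEL stained with DAPI counterstain, imaged by fluorescence microscopy.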

Staphylococcus aureus [24] = assay: Antimicrobial activity against Staphylococcus aureus ATCC 29213 assessed as inhibition of cell wall synthesis at 4 to 8 times MIC measured by liquid scintillation counter; type: functional
In short: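 Early-exponential cells resuspended in M9 minimal medium, drug (40x stock) in triplicate, 30 min pre-incubation at 37 °C. [14C]N-acetylglucosamine 0.4 µCi/reaction for 45 min at 37 °C. Stopped with 8% SDS, heated 95 °C 30 min, spotted on nitrocellulose, washed with 0.1% SDS, then scintillation counted.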

[25] = Toxicity in CD1 mouse assessed as effect on total bilirubin level at 50 mg/kg, ip administered as single dose measured after 24 hrs; type: organism-based; conditions: in vivo; in short: as §3

SMILES: O=C(O)c1ccc(-n2cc(CNc3cc(F)cc(C(F)(F)F)c3)c(-c3ccc(C(F)(F)F)cc3)n2)cc1
- Activity (Staphylococcus aureus [1]): 55%
- Activity (Staphylococcus aureus [2]): 3 log10CFU/ml
- inhibition (INH) (Staphylococcus aureus [3]): 100%
- inhibition (INH) (Staphylococcus aureus [4]): 20.7%
- Activity [5]: Non-Toxic
- Activity (Enterococcus faecalis [6]): 85%
- MIC (Enterococcus faecium): 0.78 µg/mL (≈ 1.49 µM)
- Activity [7]: Non-Toxic
- Activity [8]: Non-Toxic
- Activity (Staphylococcus aureus [9]): 70%
- MIC (Staphylococcus aureus [10]): 0.39 µg/mL (≈ 0.745 µM)
- Activity [11]: Non-Toxic
- inhibition (INH) (Staphylococcus aureus [12]): 98%
- Activity [13]: Non-Toxic
- inhibition (INH) (Enterococcus faecalis [14]): 90%
- Activity (Staphylococcus aureus [15]): 3 log10CFU/ml
- Activity [16]: Non-Toxic
- inhibition (INH) (Staphylococcus aureus [17]): 15.5%
- MIC [18]: 1.56 µg/mL (≈ 2.98 µM)
- MIC (Staphylococcus aureus [19]): 0.78 µg/mL (≈ 1.49 µM)
- fold change (FC) (Staphylococcus aureus [20]): 2
- Activity [21]: Non-Toxic
- Activity (Enterococcus faecalis [22]): inactive
- Activity [23]: Non-Toxic
- inhibition (INH) (Staphylococcus aureus [24]): >80%
- Activity [25]: Non-Toxic
